Experimental data: ChEMBL document CHEMBL3259660, “Haloemodin as novel antibacterial agent inhibiting DNA gyrase and bacterial topoisomerase I” (J Med Chem, 2014)
In brackets after ≈: the same amount, converted by molar mass. Activity calls are given as the source filed them. No cut-off for these calls is given here.

How the values were obtained:
Mus musculus = assay: In vivo acute toxicity in Kunming mouse assessed as mortality at 100 mg/kg, iv administered as single dose measured within 7 days; format: organism-based; parameters: dose 100 mg/kg, route intravenous; details: 168 h
How it was run: (§1)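 Male and female adult Kunming mice (18−22 g) received a single intravenous injection at various doses (n = 10 per group, 200 μL per mouse). Compound was given in polyethylene glycol−water (1:1, v/v), and controls received vehicle alone. Mortality was recorded for 7 days. LD50 was estimated by probit analysis.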

Enterococcus faecium [1] = assay: Antibacterial activity against vancomycin-resistant Enterococcus faecium assessed as growth inhibition by agar dilution assay; format: functional
Bacteroides fragilis [2] = assay: Antibacterial activity against Bacteroides fragilis assessed as growth inhibition by agar dilution assay; format: functional
How it was run: (§2)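 Agar dilution MIC per CLSI (aerobic and anaerobic methods); compounds dissolved in DMSO, reference antibiotics in sterile water. MIC taken as lowest concentration with no visible growth; determined at least twice on separate days, higher value reported. Clinical isolate ranges summarized as MIC50/MIC90.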

[3] = Cytotoxicity against CHL cells assessed as cell viability after 24 hrs by MTT assay; format: cell-based, Cricetulus griseus; details: chinese hamster
How it was run: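 CHL fibroblasts seeded at about 5 × 10^4 cells/mL, incubated overnight at 37 °C, 5% CO2, then exposed to compound at different concentrations for 24 h. Viability read by MTT, absorbance at 570 nm, relative to cells in medium alone (100%). Triplicate.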

[4] = tested on: Brevibacillus laterosporus; assay: Antibacterial activity against Brevibacillus laterosporus ATCC 64 assessed as growth inhibition by agar dilution assay; format: functional
Staphylococcus aureus [5] = assay: Antibacterial activity against methicillin-sensitive Staphylococcus aureus assessed as growth inhibition by agar dilution assay; format: functional; how it was run: as §2
[6] = In vivo acute toxicity in iv dosed Kunming mouse; format: organism-based; how it was run: as §1
[7] = Binding affinity to supercoiled pHOT-1 DNA assessed as unwinding of DNA helix by measuring distribution of topoisomers at 10 to 150 uM treated 15 mins prior to Escherichia coli topoisomerase 1 addition for 30 mins by agarose gel electrophoresis
Escherichia coli [8] = assay: Antibacterial activity against Escherichia coli assessed as growth inhibition by agar dilution assay in presence of 0.002 mg/ml OM permeabilizer PBMN; format: functional
Bacillus cereus = assay: Antibacterial activity against Bacillus cereus ATCC 10231 assessed as growth inhibition by agar dilution assay; format: functional
[9] = tested on: Staphylococcus epidermidis; assay: Antibacterial activity against methicillin-sensitive Staphylococcus epidermidis assessed as growth inhibition by agar dilution assay; format: functional; how it was run: as §2
Streptococcus pneumoniae [10] = assay: Antibacterial activity against Streptococcus pneumoniae ATCC 49619 assessed as growth inhibition by agar dilution assay; format: functional; how it was run: as §2
Escherichia coli [11] = assay: Antibacterial activity against Escherichia coli PQ 37 harboring OM permeability barrier mutant assessed as growth inhibition by agar dilution assay; format: functional
How it was run: (§3)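 CLSI agar dilution MIC against aerobic and anaerobic strains. Test compounds were dissolved in DMSO and reference antibiotics in sterile water. MIC was taken as the lowest concentration showing no bacterial growth. Each MIC was determined at least twice on separate days, and the higher value was reported. E. coli PQ 37 was cultured in LA medium.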

Bacteroides fragilis [12] = assay: Antibacterial activity against Bacteroides fragilis ATCC 25285 assessed as growth inhibition by agar dilution assay; format: functional; how it was run: as §2
Enterococcus faecium [13] = assay: Antibacterial activity against vancomycin-sensitive Enterococcus faecium assessed as growth inhibition by agar dilution assay; format: functional
Escherichia coli [14] = assay: Antibacterial activity against Escherichia coli assessed as growth inhibition by agar dilution assay; format: functional, organism-based; how it was run: as §2
Escherichia coli [15] = assay: Inhibition of Escherichia coli DNA gyrase-mediated double-stranded catenated kinetoplast DNA decatenation at 90 uM after 30 mins by agarose gel electrophoresis in presence of ATP
How it was run: (§4)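 kDNA decatenation: 200 ng catenated kDNA with 1 U S. aureus gyrase, E. coli gyrase or human Topo IIα in assay buffer with ATP, 37 °C for 30 min. Stopped with universal stop solution, resolved on 1% agarose, ethidium bromide stained, UV imaging.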

Pseudomonas aeruginosa = assay: Antibacterial activity against Pseudomonas aeruginosa assessed as growth inhibition by agar dilution assay; format: functional; how it was run: as §3
[16] = target: T1, DNA gyrase (Staphylococcus aureus) (UniProt P0A0K8+P20831); assay: Inhibition of Staphylococcus aureus DNA gyrase-mediated double-stranded catenated kinetoplast DNA decatenation at 90 uM after 30 mins by agarose gel electrophoresis in presence of ATP; format: protein-complex assay; how it was run: as §4
T1 sequence (P0A0K8 2-644 limits assumed): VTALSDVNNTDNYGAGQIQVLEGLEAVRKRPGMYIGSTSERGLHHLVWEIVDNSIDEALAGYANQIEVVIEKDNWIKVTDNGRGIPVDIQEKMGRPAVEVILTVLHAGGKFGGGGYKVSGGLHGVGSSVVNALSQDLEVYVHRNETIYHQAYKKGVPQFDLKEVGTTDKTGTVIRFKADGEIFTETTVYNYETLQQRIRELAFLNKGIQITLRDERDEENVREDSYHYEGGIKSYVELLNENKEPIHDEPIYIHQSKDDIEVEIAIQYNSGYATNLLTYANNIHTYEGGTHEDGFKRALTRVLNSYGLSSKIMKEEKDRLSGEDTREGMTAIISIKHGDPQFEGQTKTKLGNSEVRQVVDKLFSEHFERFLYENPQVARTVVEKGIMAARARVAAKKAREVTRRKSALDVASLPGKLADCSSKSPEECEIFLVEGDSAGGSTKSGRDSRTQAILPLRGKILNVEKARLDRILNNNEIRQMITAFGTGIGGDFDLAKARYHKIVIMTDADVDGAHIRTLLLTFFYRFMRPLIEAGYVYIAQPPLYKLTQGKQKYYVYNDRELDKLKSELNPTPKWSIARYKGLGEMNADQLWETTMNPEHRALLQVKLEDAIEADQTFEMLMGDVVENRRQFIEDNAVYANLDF
T1 sequence (P20831 whole entry partner): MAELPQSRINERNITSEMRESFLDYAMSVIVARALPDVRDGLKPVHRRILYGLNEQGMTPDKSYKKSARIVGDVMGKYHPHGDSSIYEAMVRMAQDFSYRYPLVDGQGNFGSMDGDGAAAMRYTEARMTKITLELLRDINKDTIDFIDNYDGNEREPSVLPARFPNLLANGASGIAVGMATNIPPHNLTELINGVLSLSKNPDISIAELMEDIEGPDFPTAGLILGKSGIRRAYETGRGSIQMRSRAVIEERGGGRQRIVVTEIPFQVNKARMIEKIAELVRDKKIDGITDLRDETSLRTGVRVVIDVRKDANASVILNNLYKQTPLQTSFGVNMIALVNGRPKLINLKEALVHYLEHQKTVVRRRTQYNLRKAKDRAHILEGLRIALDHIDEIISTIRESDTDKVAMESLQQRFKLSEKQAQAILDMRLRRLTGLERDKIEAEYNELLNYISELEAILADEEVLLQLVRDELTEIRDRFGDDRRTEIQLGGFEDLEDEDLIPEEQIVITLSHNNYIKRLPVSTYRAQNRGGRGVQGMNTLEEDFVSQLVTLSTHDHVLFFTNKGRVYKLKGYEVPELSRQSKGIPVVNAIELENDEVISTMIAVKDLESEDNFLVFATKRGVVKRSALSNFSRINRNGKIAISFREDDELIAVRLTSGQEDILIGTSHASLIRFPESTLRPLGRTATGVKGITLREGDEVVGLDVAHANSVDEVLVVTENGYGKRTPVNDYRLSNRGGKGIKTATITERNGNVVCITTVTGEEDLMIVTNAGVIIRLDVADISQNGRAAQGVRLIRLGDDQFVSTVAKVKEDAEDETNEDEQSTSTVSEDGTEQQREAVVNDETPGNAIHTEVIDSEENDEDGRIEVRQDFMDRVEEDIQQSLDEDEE

Staphylococcus aureus [17] = assay: Antibacterial activity against Staphylococcus aureus ATCC 29213 assessed as growth inhibition by agar dilution assay; format: functional; how it was run: as §2
Staphylococcus aureus [18] = assay: In vivo antibacterial activity against Staphylococcus aureus in New zealand rabbit keratitis model assessed as suppression of corneal edema at 4.3 mg/ml administered topically every 4 hrs for four doses every day for 10 days starting 24 hrs post-infection by slit lamp biomicroscopy; format: functional, organism-based; details: Cornea
How it was run: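 NZW rabbits (2.0−3.0 kg), anesthetized with iv sodium pentobarbital 30 mg/kg, given intracorneal S. aureus (about 7.5 × 10^6 CFU) from an overnight LB culture. Starting 24 h post-infection, 30 μL drops applied topically per eye every 4 h, four doses daily (8 a.m.–8 p.m.), for 10 days, masked. Test compound in PEG–water (1:1). Slit-lamp biomicroscopy before and after.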

[19] = Binding affinity to supercoiled pHOT-1 DNA assessed as unwinding of DNA helix by measuring shift of negative to positive supercoiled pHOT-1 at 10 to 150 uM treated 15 mins prior to Escherichia coli topoisomerase 1 addition for 30 mins by agarose gel electrophoresis
[20] = target: T1, DNA gyrase (Staphylococcus aureus); assay: Inhibition of Staphylococcus aureus DNA gyrase-mediated pHOT-1 supercoiling at 30 uM after 30 mins by agarose gel electrophoresis in presence of ATP; format: protein-complex assay
How it was run: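 Supercoiling: 100 ng relaxed pHOT-1 with 1 U S. aureus or E. coli gyrase and graded compound concentrations, ATP present, 37 °C for 30 min. Stopped with 10% SDS, 1% agarose electrophoresis, ethidium bromide staining, UV imaging; ciprofloxacin positive control.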

Streptococcus pneumoniae [21] = assay: Antibacterial activity against Streptococcus pneumoniae assessed as growth inhibition by agar dilution assay; format: functional; how it was run: as §2
Staphylococcus aureus [22] = assay: microbe, parasite or virus in culture; format: functional; details: ATCC 6538

Cc1cc(O)c2c(c1)C(=O)c1c(I)c(O)c(I)c(O)c1C2=O
Activity (Mus musculus): Non-toxic | MIC (Enterococcus faecium [1]): 8 µg/mL (≈ 15.3 µM) | MIC (Bacteroides fragilis [2]): 64 µg/mL (≈ 123 µM) | IC90 at 24 h [3]: 256 µg/mL (≈ 490 µM) | MIC [4]: 4 µg/mL (≈ 7.66 µM) | MIC (Staphylococcus aureus [5]): 8 µg/mL (≈ 15.3 µM) | LD50 [6]: 110 mg/kg | Activity [7]: inactive | MIC (Escherichia coli [8]): 8 µg/mL | MIC (Bacillus cereus): 4 µg/mL (≈ 7.66 µM) | MIC [9]: 1 µg/mL (≈ 1.92 µM) | MIC (Streptococcus pneumoniae [10]): 64 µg/mL (≈ 123 µM) | MIC (Escherichia coli [11]): 8 µg/mL (≈ 15.3 µM) | MIC (Bacteroides fragilis [12]): 256 µg/mL (≈ 490 µM) | MIC (Enterococcus faecium [13]): 16 µg/mL (≈ 30.6 µM) | growth inhibition (GI) (Escherichia coli [14]): inactive | inhibition (Escherichia coli [15]): Active | MIC (Pseudomonas aeruginosa): > 256 µg/mL | inhibition [16]: Active | MIC (Staphylococcus aureus [17]): 8 µg/mL (≈ 15.3 µM) | inhibition (Staphylococcus aureus [18]): Active | Activity [19]: inactive | inhibition [20]: Active | MIC (Streptococcus pneumoniae [21]): 32 µg/mL (≈ 61.3 µM) | MIC (Staphylococcus aureus [22]): 2 µg/mL (≈ 3.83 µM)
